Data on 2 molecules can be found in paper PMC9677924 (International Journal of Nanomedicine, 2022).

The subject of data set [1] is MCF-7/HER2 cells. As to the kind of experiment: In vitro cytotoxicity, MTT assay. Format: cell-based. The conditions noted are these: Homo sapiens, MCF7, 48 h, read-out: IC50 (ng/mL) Free Drug. Put shortly: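 MCF-7/HER2 cells grown in DMEM/F12 with 10% FBS and 1% penicillin/streptomycin/amphotericin B at 37 °C, 5% CO2. Seeded at 1×10^4 cells/well for 24 h, then exposed to test compounds (free or nanocarrier forms) at 1~500 ng/mL. Methods give a 48 h exposure; the figure legend gives 72 h. Then 0.5 mg/mL MTT for 3 h, formazan dissolved in DMSO, absorbance read at 550 nm.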
(Formazan colour is commonly taken as a measure of viable cells.)

The nature of data set [2]: In vivo pharmacokinetic studies. Details: species or system Sprague-Dawley rats.
A short description of data set [3]: In vivo biodistribution studies in MCF-7/HER2 tumor-bearing mice. As to conditions: 8 h after administration; liver and kidneys. Details: species or system nude mice.
Data set [4] can be described thus: Biosafety examination. Format: in vivo, nude mice. As to conditions: after the Q3D×4 regimen. In short, it runs like this: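 Organs and tumors came from the MCF-7/HER2 xenograft nude-mouse study (IV dosing every 3 days ×4). Tail morphology was examined on day 24. On day 28 after administration, tissues were fixed in 4% paraformaldehyde. Heart, liver, spleen, lungs and kidneys were H&E-stained and scored for inflammatory cell infiltration.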

A short description of data set [5]: In vitro release of docetaxel and pictilisib. Format: physicochemical. As to conditions: after 12 h.
For data set [6], the system named is MCF-7/HER2 tumors. The data set can be described thus: In vivo tumor inhibition studies. Details: species or system nude mice. As to conditions: day 24, compared with the PBS group; IV Q3D×4. Put shortly: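 Female nude mice (7 weeks) injected s.c. in the right thigh with 1×10^6 MCF-7/HER2 cells, plus 20 μg estradiol valerate in sesame oil s.c. in the neck. At ~100 mm3, mice were randomized to 10 groups (n=4, saline control). They received IV tail-vein doses equivalent to 5 mg/kg taxane and/or 2.5 mg/kg PI3K inhibitor every 3 days ×4. Volume (L×W²/2) and body weight were recorded every 3 days. Tumors were excised and weighed on day 24.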

For data set [7] the following is noted: cited from earlier work.
The conditions of data set [8]: cited from earlier work. This is another data set of the same source.
Where [9] appears, read: female, Sprague-Dawley, rat, plasma, iv, 5 mg/kg.
Where [10] appears, read: female, Sprague-Dawley, rat, plasma, iv, 2.5 mg/kg.

In brackets after ≈: the same amount, converted by molar mass.

Consider `CC(=O)O[C@@]12CO[C@@H]1C[C@H](O)[C@@]1(C)C(=O)[C@H](O)C3=C(C)[C@@H](OC(=O)[C@H](O)[C@@H](NC(=O)OC(C)(C)C)c4ccccc4)C[C@@](O)([C@@H](OC(=O)c4ccccc4)[C@H]21)C3(C)C` [DTX, docetaxel], for which the IC50 in data set [1] came out at 12.5 ± 2.69 ng/mL (≈ 0.0155 µM). For the same molecule, in data set [2] (setting [9]), the AUC(0-inf) (commonly the area under the concentration-time curve extrapolated to infinity) was found to be 524 ± 37 ng·h/mL; the exposure AUC(0-t) (as a rule, exposure summed from dosing to a finite time, without extrapolation to infinity) was found to be 487 ± 37 ng·h/mL; the Vd (in general, a proportionality between amount in the body and measured concentration, not a real space) amounted to 73.4 ± 5.22 L/kg; the clearance (in general, the volume of plasma or blood freed of the substance per unit of time) was 160 mL/min/kg. Further, the half-life – broadly, how long it takes for the measured level to halve – in data set [2] (setting [9]) is 5.32 ± 0.24 h. In data set [2] (relative to Free DTX, IV 5 mg/kg BW DTX, rats), the “Relative bioavailability (%) of DTX” value was found to be 100%. Besides, the “accumulation of DTX in major organs” value in data set [3] was “higher accumulation in the liver and kidneys”. Further, the “liver, H&E staining (inflammatory cell infiltration)” value in data set [4] was “slight liver damage”.
Consider `CS(=O)(=O)N1CCN(Cc2cc3nc(-c4cccc5[nH]ncc45)nc(N4CCOCC4)c3s2)CC1` [PIC, pictilisib], for which, in data set [1], the IC50 stood at 86.8 ± 17.6 ng/mL (≈ 0.169 µM). The “precipitation in the dialysis bag” value in data set [5] is on record as “precipitation in the free PIC group was observed”. In data set [2] (setting [10]), this molecule gave an AUC(0-inf) of 536 ± 44 ng·h/mL, an AUC(0-t) of 530 ± 46 ng·h/mL, a Vd of 19.7 ± 6.27 L/kg and a half-life of 2.92 ± 0.97 h. Moreover, in data set [2] (pictilisib in plasma, IV 2.5 mg/kg BW PIC, rats, n=3, listed as Free PIC, 2.5 mg/kg), the “C0 (μg/mL) of PIC” value came out at 0.691 ± 0.115 µg/mL. Moreover, in data set [6], the “tumor weights / tumor inhibition” value is on record as “little antitumor efficacy”. Further, the log P (as a rule, the decadic logarithm of the partition coefficient of the neutral form, usually between octanol and water) in data set [7] was 1.96. Also, the pKa (in general, the pH at which an ionisable group is half protonated) in data set [8] was 13.19.
